Measurements: ChEMBL document CHEMBL3526048, “In vitro metabolism of rivoglitazone, a novel peroxisome proliferator-activated receptor γ agonist, in rat, monkey, and human liver microsomes and freshly isolated hepatocytes” (Drug Metab Dispos, 2011)

Assays:
Cytochrome P450 1A2 [1] = molecular target: T1, Cytochrome P450 1A2 (Homo sapiens, UniProt P05177); assay: (§1) Activity of human CYP1A2 expressed in microsomes isolated from baculovirus infected insect cell assessed as enzyme-mediated 5-hydroxy-5-(4-((6-methoxy-1-methyl-1H-benzo[d]imidazol-2-yl)methoxy)benzyl)thiazolidine-2,4-dione formation at 20 uM after 2 hrs by radio-HPLC/LC-MS/MS analysis in presence of NADPH-generating system and NADPH-generating system/SAM; format: ADME
T1 sequence (P05177 whole entry): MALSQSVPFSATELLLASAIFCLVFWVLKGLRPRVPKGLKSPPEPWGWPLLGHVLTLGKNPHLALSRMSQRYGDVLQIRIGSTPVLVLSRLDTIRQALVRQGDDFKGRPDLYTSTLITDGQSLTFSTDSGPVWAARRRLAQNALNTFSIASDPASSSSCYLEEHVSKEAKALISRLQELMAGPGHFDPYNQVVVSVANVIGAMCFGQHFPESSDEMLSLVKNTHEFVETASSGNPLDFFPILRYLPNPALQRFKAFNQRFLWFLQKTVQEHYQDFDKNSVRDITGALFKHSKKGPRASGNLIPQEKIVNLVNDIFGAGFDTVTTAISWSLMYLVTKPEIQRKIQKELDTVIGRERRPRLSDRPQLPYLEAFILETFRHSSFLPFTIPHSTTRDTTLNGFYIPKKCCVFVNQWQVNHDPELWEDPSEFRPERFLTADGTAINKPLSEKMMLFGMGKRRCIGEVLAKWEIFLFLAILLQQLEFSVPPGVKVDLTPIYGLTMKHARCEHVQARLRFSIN
Outline: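 Baculovirus/insect-cell microsomes expressing single human CYPs, 1 mg/ml protein, with 50 mM potassium phosphate (pH 7.4) or 100 mM Tris-HCl (pH 7.5). NADPH-generating system: 2 mM NADP⁺, 20 mM glucose 6-phosphate, 2 units/ml G6PDH, 10 mM MgCl₂. [¹⁴C]rivoglitazone at 20 μM, 2 h at 37°C with shaking. Control used insect-cell control supersomes. Stopped with acetonitrile; supernatant concentrated under nitrogen; metabolites analysed by radio-HPLC, LC-MS and LC-MS/MS.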

[2] = Drug metabolism in monkey hepatocytes assessed as formation of 2-mercapto-3-(4-((6-methoxy-1-methyl-1H-benzo[d]imidazol-2-yl)methoxy)phenyl)propanamide at 30 uM after 3 hrs by radio-HPLC/LC-MS/MS analysis in presence of NADPH-generating system and NADPH-generating system/SAM; details: cynomolgus monkey
Cytochrome P450 2C8 = molecular target: T2, Cytochrome P450 2C8 (Homo sapiens, UniProt P10632); assay: (§2) Activity of human CYP2C8 expressed in microsomes isolated from baculovirus infected insect cell assessed as enzyme-mediated 3-(4-((6-methoxy-1-methyl-1H-benzo[d]imidazol-2-yl)methoxy)phenyl)-2-(methylsulfonyl)propanamide formation at 20 uM after 2 hrs by radio-HPLC/LC-MS/MS analysis in presence of NADPH-generating system/SAM; format: ADME
T2 sequence (P10632 whole entry): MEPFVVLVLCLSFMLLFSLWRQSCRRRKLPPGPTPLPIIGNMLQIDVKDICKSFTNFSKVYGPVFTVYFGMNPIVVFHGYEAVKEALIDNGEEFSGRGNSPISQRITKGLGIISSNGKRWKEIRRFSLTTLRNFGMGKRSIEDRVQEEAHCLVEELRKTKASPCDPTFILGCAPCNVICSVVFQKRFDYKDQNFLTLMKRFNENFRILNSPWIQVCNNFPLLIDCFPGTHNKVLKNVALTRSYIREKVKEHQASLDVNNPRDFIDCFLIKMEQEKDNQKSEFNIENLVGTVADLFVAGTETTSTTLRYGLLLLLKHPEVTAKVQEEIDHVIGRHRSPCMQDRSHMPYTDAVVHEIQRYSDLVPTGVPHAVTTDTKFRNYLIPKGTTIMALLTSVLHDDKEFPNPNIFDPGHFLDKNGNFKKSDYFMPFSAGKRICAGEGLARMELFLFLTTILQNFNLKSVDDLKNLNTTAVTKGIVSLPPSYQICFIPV

Cytochrome P450 2C19 = Cytochrome P450 2C19 (Homo sapiens, UniProt P33261); assay: Activity of human CYP2C19 expressed in microsomes isolated from baculovirus infected insect cell assessed as enzyme-mediated 3-(4-((6-methoxy-1-methyl-1H-benzo[d]imidazol-2-yl)methoxy)phenyl)-2-(methylsulfinyl)propanamide formation at 20 uM after 2 hrs by radio-HPLC/LC-MS/MS analysis in presence of NADPH-generating system/SAM; format: ADME
Chain of Cytochrome P450 2C19 (P33261 whole entry): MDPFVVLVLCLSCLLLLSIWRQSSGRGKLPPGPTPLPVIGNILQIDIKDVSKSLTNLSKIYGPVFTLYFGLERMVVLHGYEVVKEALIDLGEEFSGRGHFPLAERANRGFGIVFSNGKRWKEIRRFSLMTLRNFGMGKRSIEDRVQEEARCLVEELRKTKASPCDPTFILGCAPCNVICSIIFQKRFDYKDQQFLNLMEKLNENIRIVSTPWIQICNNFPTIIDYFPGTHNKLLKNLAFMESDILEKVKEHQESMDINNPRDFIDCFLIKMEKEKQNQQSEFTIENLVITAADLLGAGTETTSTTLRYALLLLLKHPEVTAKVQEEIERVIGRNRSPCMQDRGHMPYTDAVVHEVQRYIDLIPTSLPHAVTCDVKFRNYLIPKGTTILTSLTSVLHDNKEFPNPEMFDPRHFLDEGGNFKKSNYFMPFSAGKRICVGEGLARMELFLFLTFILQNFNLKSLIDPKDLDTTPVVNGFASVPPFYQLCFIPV

[3] = molecular target: T3, UDP-glucuronosyltransferase 2B7 (Homo sapiens, UniProt P16662); assay: as §1, with “human UGT2B7” for “human CYP1A2”, “after 4” for “after 2”, “system/SAM in presence of UDPGA and UDPGA/SAM” for “system/SAM”; format: ADME
T3 sequence (P16662 whole entry): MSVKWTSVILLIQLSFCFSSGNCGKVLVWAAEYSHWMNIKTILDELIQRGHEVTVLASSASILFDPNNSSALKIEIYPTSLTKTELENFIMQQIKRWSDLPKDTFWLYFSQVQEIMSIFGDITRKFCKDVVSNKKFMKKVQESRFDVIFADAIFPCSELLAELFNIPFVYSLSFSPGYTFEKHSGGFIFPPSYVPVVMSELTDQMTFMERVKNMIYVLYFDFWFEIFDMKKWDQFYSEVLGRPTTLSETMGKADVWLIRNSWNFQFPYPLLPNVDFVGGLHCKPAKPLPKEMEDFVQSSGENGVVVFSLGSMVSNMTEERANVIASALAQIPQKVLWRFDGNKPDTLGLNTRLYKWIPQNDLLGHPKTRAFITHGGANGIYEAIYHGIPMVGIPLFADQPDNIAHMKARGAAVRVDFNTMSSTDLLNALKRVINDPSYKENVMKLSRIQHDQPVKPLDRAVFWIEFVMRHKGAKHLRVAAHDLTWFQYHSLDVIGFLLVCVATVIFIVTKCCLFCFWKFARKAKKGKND

Cytochrome P450 2D6 [4] = molecular target: T4, Cytochrome P450 2D6 (Homo sapiens, UniProt P10635); assay: as §1, with “CYP2D6” for “CYP1A2”; format: ADME
T4 sequence (P10635 whole entry): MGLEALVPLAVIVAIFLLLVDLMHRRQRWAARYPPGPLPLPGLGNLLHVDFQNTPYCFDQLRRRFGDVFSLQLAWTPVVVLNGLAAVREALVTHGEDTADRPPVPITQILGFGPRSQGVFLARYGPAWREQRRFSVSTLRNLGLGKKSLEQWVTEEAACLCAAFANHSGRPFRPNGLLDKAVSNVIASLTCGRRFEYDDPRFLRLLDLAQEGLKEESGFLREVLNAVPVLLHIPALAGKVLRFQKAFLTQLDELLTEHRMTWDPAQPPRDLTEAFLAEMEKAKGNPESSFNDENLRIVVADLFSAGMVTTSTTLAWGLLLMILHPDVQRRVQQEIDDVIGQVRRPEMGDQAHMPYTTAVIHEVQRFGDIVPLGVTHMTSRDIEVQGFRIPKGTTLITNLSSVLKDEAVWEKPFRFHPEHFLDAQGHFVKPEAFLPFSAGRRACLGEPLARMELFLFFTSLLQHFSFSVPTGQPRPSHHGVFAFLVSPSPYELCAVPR

Cytochrome P450 2D6 [5] = molecular target: T4, Cytochrome P450 2D6; assay: Activity of human CYP2D6 expressed in microsomes isolated from baculovirus infected insect cell assessed as enzyme-mediated 5-(4-((6-hydroxy-1-methyl-1H-benzo[d]imidazol-2-yl)methoxy)benzyl)thiazolidine-2,4-dione formation at 20 uM after 2 hrs by radio-HPLC/LC-MS/MS analysis in presence of NADPH-generating system and NADPH-generating system/SAM; format: ADME
Cytochrome P450 1A2 [6] = molecular target: T1, Cytochrome P450 1A2; assay: as §2, with “CYP1A2” for “CYP2C8”; format: ADME
Liver microsome = assay: Drug metabolism in Sprague-Dawley rat liver microsomes assessed as formation of (2S,3S,4S,5R,6R)-3,4,5-trihydroxy-6-(5-(4-((6-methoxy-1-methyl-1H-benzo[d]imidazol-2-yl)methoxy)benzyl)-2,4-dioxothiazolidin-3-yl)tetrahydro-2H-pyran-2-carboxylic acid at 20 uM after 4 hrs by radio-HPLC/LC-MS/MS analysis in presence of UDPGA and UDPGA/SAM; format: ADME
Cytochrome P450 2D6 [7] = molecular target: T4, Cytochrome P450 2D6; assay: Activity of human CYP2D6 expressed in microsomes isolated from baculovirus infected insect cell assessed as enzyme-mediated (2S,3S,4S,5R,6R)-3,4,5-trihydroxy-6-(5-(4-((6-methoxy-1-methyl-1H-benzo[d]imidazol-2-yl)methoxy)benzyl)-2,4-dioxothiazolidin-3-yl)tetrahydro-2H-pyran-2-carboxylic acid formation at 20 uM after 2 hrs by radio-HPLC/LC-MS/MS analysis in presence of UDPGA and UDPGA/SAM; format: ADME

Drug metabolism (Cytochrome P450 1A2 [1]): metabolite_detected | Drug metabolism [2]: metabolite_not_detected | Drug metabolism (Cytochrome P450 2C8): metabolite_not_detected | Drug metabolism (Cytochrome P450 2C19): metabolite_not_detected | Drug metabolism [3]: metabolite_not_detected | Drug metabolism (Cytochrome P450 2D6 [4]): metabolite_detected | Drug metabolism (Cytochrome P450 2D6 [5]): metabolite_detected | Drug metabolism (Cytochrome P450 1A2 [6]): metabolite_not_detected | Drug metabolism (Liver microsome): metabolite_detected | Drug metabolism (Cytochrome P450 2D6 [7]): metabolite_not_detected
SMILES: COc1ccc2nc(COc3ccc(C[14CH]4SC(=O)NC4=O)cc3)n(C)c2c1.Cl (racemic)
